According to ChEMBL document CHEMBL1149790, “Synthesis of some novel thiourea derivatives obtained from 5-[(4-aminophenoxy)methyl]-4-alkyl/aryl-2,4-dihydro-3H-1,2,4-triazole-3-thiones and evaluation as antiviral/anti-HIV and anti-tuberculosis agents” (Eur J Med Chem, 2008):
Converted amounts (≈) assume the structure as drawn. The source made the active and inactive calls. No cut-off for these calls is given here.

How the values were obtained:
Human alphaherpesvirus 3 [1] = test: Antiviral activity against TK- VZV 07/1 infected HEL cells assessed as reduction in virus plaque formation; type: functional, organism-based; conditions: Human alphaherpesvirus 3, 07/1, HEL
[2] = Cytotoxicity against human HEL cells assessed as alteration of cell morphology; type: cell-based
Summary of the method: (§1)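 Uninfected cell cultures exposed to test compounds alongside antiviral assays; minimum cytotoxic concentration (MCC) = concentration causing a microscopically detectable alteration of cell morphology.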

[3] = Cytotoxicity against human MT4 cells by MTT assay; type: cell-based
Summary of the method: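 Mock-infected MT-4 cells (6 × 10⁵ cells/ml) with serial five-fold compound dilutions in triplicate; MTT reduction read at 540 and 690 nm after 5 days, median OD of three wells; CC50 = concentration reducing OD540 of mock-infected control by 50%.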

Human alphaherpesvirus 1 [4] = test: Antiviral activity against HSV1 KOS in human E6SM cells assessed as reduction of virus-induced cytopathogenicity; type: functional; conditions: Human alphaherpesvirus 1, KOS
Summary of the method: (§2)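 Confluent cell monolayers (E6SM, HEL, HeLa or Vero, per line) inoculated with 100 CCID50 virus; 1 h adsorption, residual virus removed, then incubated with compound at 400, 200, 100 … µg/ml. Cytopathicity scored once complete in untreated virus controls; MIC = concentration inhibiting virus-induced cytopathicity.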

Human betaherpesvirus 5 [5] = test: Antiviral activity against human cytomegalovirus Davis infected HEL cells assessed as reduction in virus plaque formation; type: functional, organism-based; conditions: Human betaherpesvirus 5, Davis
Human alphaherpesvirus 1 [6] = test: Antiviral activity against thymidine kinase deficient and acyclovir resistant HSV1 KOS in human HEL cells assessed as reduction of virus-induced cytopathogenicity; type: functional; conditions: Human alphaherpesvirus 1, KOS; summary of the method: as §2
[7] = test system: Mycobacterium tuberculosis; test: Antitubercular activity against Mycobacterium tuberculosis H37Rv at 6.25 ug/ml by MABA assay; type: functional
Punta Toro virus = test: Antiviral activity against Punta Toro virus in african green monkey Vero cells assessed as reduction of virus-induced cytopathogenicity; type: functional; summary of the method: as §2
[8] = test system: Respiratory syncytial virus; test: Antiviral activity against respiratory syncytial virus in human HeLa cells assessed as inhibition of virus-induced cytopathogenicity; type: functional; summary of the method: as §2
[9] = test system: Human immunodeficiency virus 1; test: Antiviral activity against HIV1 3B in human MT4 cells assessed as protection against virus-induced cytopathogenicity by MTT assay; type: functional, organism-based; design: Activity: concentration or dose not given beside the values; conditions: for IC50: Human immunodeficiency virus 1, 3B, MT4
Summary of the method: (§3)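 MT-4 cells at 6 × 10⁵ cells/ml infected with HIV-1 IIIB or HIV-2 ROD at 100–300 CCID50; compounds in serial five-fold dilutions, triplicate mock- and virus-infected wells. MTT viability read at 540 and 690 nm after 5 days, median OD of three wells; EC50 = 50% protection from viral cytopathic effect.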

[10] = test system: Vesicular stomatitis virus; test: Antiviral activity against in Vesicular stomatitis virus in human E6SM cells assessed as reduction of virus-induced cytopathogenicity; type: functional; summary of the method: as §2
Human alphaherpesvirus 2 [11] = test: Antiviral activity against HSV2 G in human HEL cells assessed as reduction of virus-induced cytopathogenicity; type: functional; conditions: Human alphaherpesvirus 2, G; summary of the method: as §2
Sindbis virus = test: Antiviral activity against Sindbis virus in african green monkey Vero cells assessed as reduction of virus-induced cytopathogenicity; type: functional; summary of the method: as §2
[12] = test system: Vesicular stomatitis virus; test: Antiviral activity against in Vesicular stomatitis virus in human HEL cells assessed as reduction of virus-induced cytopathogenicity; type: functional; summary of the method: as §2
Human alphaherpesvirus 1 [13] = test: Antiviral activity against HSV1 KOS in human HEL cells assessed as reduction of virus-induced cytopathogenicity; type: functional; conditions: Human alphaherpesvirus 1, KOS; summary of the method: as §2
[14] = Cytotoxicity against human E6SM cells; type: cell-based; conditions: E6SM cells; summary of the method: as §1
Human alphaherpesvirus 3 [15] = test: Antiviral activity against TK+ VZV OKA infected HEL cells assessed as reduction in virus plaque formation; type: functional, organism-based; conditions: Human alphaherpesvirus 3, OKA
Human alphaherpesvirus 2 [16] = test: Antiviral activity against HSV2 G in human E6SM cells assessed as reduction of virus-induced cytopathogenicity; type: functional; conditions: Human alphaherpesvirus 2, G; summary of the method: as §2
Coxsackievirus B4 [17] = test: Antiviral activity against Coxsackie virus B4 in human HeLa cells assessed as inhibition of virus-induced cytopathogenicity; type: functional; conditions: Enterovirus B; summary of the method: as §2
Human respirovirus 3 = test: Antiviral activity against Parainfluenza 3 virus in african green monkey Vero cells assessed as reduction of virus-induced cytopathogenicity; type: functional; summary of the method: as §2
[18] = test system: Mammalian orthoreovirus 1; test: Antiviral activity against Reo virus 1 in african green monkey Vero cells assessed as reduction of virus-induced cytopathogenicity; type: functional; summary of the method: as §2
Coxsackievirus B4 [19] = test: Antiviral activity against Coxsackie virus B4 in african green monkey Vero cells assessed as reduction of virus-induced cytopathogenicity; type: functional; conditions: Enterovirus B; summary of the method: as §2
[20] = test system: Vesicular stomatitis virus; test: Antiviral activity against vesicular stomatitis virus in human HeLa cells assessed as inhibition of virus-induced cytopathogenicity; type: functional; summary of the method: as §2
[21] = Cytotoxicity against human HEL cells assessed as reduction of cell growth; type: cell-based
Summary of the method: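 HEL cells; CC50 = compound concentration reducing cell growth by 50%.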

Vero = test: Cytotoxicity against african green monkey Vero cells; type: cell-based; conditions: chlorocebus sabaeus; summary of the method: as §1
Human alphaherpesvirus 1 [22] = test: Antiviral activity against thymidine kinase deficient and acyclovir resistant HSV1 KOS in human E6SM cells assessed as reduction of virus-induced cytopathogenicity; type: functional; conditions: Human alphaherpesvirus 1, KOS; summary of the method: as §2
Human betaherpesvirus 5 [23] = test: Antiviral activity against human cytomegalovirus AD169 infected HEL cells assessed as reduction in virus plaque formation; type: functional, organism-based; conditions: Human betaherpesvirus 5, AD169, HEL
[24] = test system: Human immunodeficiency virus 2; test: Antiviral activity against HIV2 ROD in human MT4 cells assessed as protection against virus-induced cytopathogenicity by MTT assay; type: functional, organism-based; design: Activity: concentration or dose not given beside the values; conditions: for IC50: Human immunodeficiency virus 2, ROD, MT4; summary of the method: as §3
[25] = Cytotoxicity against human HeLa cells; type: cell-based; summary of the method: as §1

| SMILES | EC50 (Human alphaherpesvirus 3 [1]) [µg/mL] | MCC [2] [µg/mL] | CC50 [3] [µg/mL] | MIC (Human alphaherpesvirus 1 [4]) [µg/mL] | EC50 (Human betaherpesvirus 5 [5]) [µg/mL] | MIC (Human alphaherpesvirus 1 [6]) [µg/mL] | MIC (Punta Toro virus) [µg/mL] | MIC [8] [µg/mL] | Activity [9] [%] | IC50 [9] [µg/mL] | MIC [10] [µg/mL] | MIC (Human alphaherpesvirus 2 [11]) [µg/mL] | MIC (Sindbis virus) [µg/mL] | MIC [12] [µg/mL] | MIC (Human alphaherpesvirus 1 [13]) [µg/mL] | MCC [14] [µg/mL] | EC50 (Human alphaherpesvirus 3 [15]) [µg/mL] | MIC (Human alphaherpesvirus 2 [16]) [µg/mL] | MIC (Coxsackievirus B4 [17]) [µg/mL] | MIC (Human respirovirus 3) [µg/mL] | further results |
| --- | --- | --- | --- | --- | --- | --- | --- | --- | --- | --- | --- | --- | --- | --- | --- | --- | --- | --- | --- | --- | --- |
| C=CCNC(=S)Nc1ccc(OCc2n[nH]c(=S)n2CC=C)cc1 | 46 (≈ 127 µM) | > 400 | 71.5 (≈ 198 µM) | 240 (≈ 664 µM) | 77 (≈ 213 µM) | 240 (≈ 664 µM) | > 80 | > 80 | 3 | > 66.5 | > 400 | 240 (≈ 664 µM) | > 80 | > 400 | 240 (≈ 664 µM) | > 400 | 41 (≈ 113 µM) | 240 (≈ 664 µM) | > 80 | > 80 | inhibition at 6.25 µg/mL [7]: 59%; MIC [18]: > 80 µg/mL; MIC (Coxsackievirus B4 [19]): 48 µg/mL (≈ 133 µM); MIC [20]: > 80 µg/mL; CC50 [21]: > 50 µg/mL; Activity (Vero): 400 µg/mL; MIC (Human alphaherpesvirus 1 [22]): 240 µg/mL (≈ 664 µM); EC50 (Human betaherpesvirus 5 [23]): 100 µg/mL (≈ 277 µM); Activity [24]: 1%; IC50 [24]: > 69.7 µg/mL; MCC [25]: 400 µg/mL |
| CCNC(=S)Nc1ccc(OCc2n[nH]c(=S)n2CC)cc1 | 58 (≈ 172 µM) | > 400 | 94.2 (≈ 279 µM) | > 400 | 55 (≈ 163 µM) | 240 (≈ 711 µM) | > 80 | > 80 | 9.5 | > 88.3 | > 400 | 240 (≈ 711 µM) | > 80 | > 400 | > 400 | > 400 | 64 (≈ 190 µM) | 240 (≈ 711 µM) | > 80 | > 80 | Activity [7]: inactive; MIC [18]: > 80 µg/mL; MIC (Coxsackievirus B4 [19]): 48 µg/mL (≈ 142 µM); MIC [20]: > 80 µg/mL; CC50 [21]: > 50 µg/mL; Activity (Vero): 400 µg/mL; MIC (Human alphaherpesvirus 1 [22]): 240 µg/mL (≈ 711 µM); EC50 (Human betaherpesvirus 5 [23]): 49 µg/mL (≈ 145 µM); Activity [24]: 8%; IC50 [24]: > 91.1 µg/mL; MCC [25]: 400 µg/mL |
| C=CCn1c(COc2ccc(NC(=S)NCC)cc2)n[nH]c1=S | 64 (≈ 183 µM) | > 400 | 90 (≈ 258 µM) | > 400 | > 100 | > 400 | > 80 | > 80 | 4 | > 76.5 | > 400 | > 400 | > 80 | > 400 | > 400 | > 400 | 64 (≈ 183 µM) | > 400 | > 80 | > 80 | Activity [7]: inactive; MIC [18]: > 80 µg/mL; MIC (Coxsackievirus B4 [19]): 80 µg/mL (≈ 229 µM); MIC [20]: > 80 µg/mL; CC50 [21]: > 50 µg/mL; Activity (Vero): 400 µg/mL; MIC (Human alphaherpesvirus 1 [22]): > 400 µg/mL; EC50 (Human betaherpesvirus 5 [23]): > 100 µg/mL; Activity [24]: 2.5%; IC50 [24]: > 86.2 µg/mL; MCC [25]: 400 µg/mL |
| C=CCNC(=S)Nc1ccc(OCc2n[nH]c(=S)n2CC)cc1 | 42 (≈ 120 µM) | > 400 | 75.9 (≈ 217 µM) | > 400 | 45 (≈ 129 µM) | 240 (≈ 687 µM) | > 80 | > 80 | 3 | > 72.3 | > 400 | 240 (≈ 687 µM) | 48 (≈ 137 µM) | > 400 | > 400 | > 400 | 41 (≈ 117 µM) | 240 (≈ 687 µM) | > 80 | > 80 | inhibition at 6.25 µg/mL [7]: 75%; MIC [18]: > 80 µg/mL; MIC (Coxsackievirus B4 [19]): 48 µg/mL (≈ 137 µM); MIC [20]: > 80 µg/mL; CC50 [21]: > 50 µg/mL; Activity (Vero): 400 µg/mL; MIC (Human alphaherpesvirus 1 [22]): 240 µg/mL (≈ 687 µM); EC50 (Human betaherpesvirus 5 [23]): 45 µg/mL (≈ 129 µM); Activity [24]: 2%; IC50 [24]: > 71.4 µg/mL; MCC [25]: 400 µg/mL |
